Experimental data reported in ChEMBL document CHEMBL1275448, “Identification of a novel multidrug efflux pump of Mycobacterium tuberculosis” (2008).
Values after ≈ are worked out from the molar mass of the structure shown.

What was measured:
[1] = system: Mycobacterium tuberculosis; assay: Antimicrobial activity against wild-type Mycobacterium bovis BCG by microplate Alamar blue assay; type: functional; settings: variant bovis BCG
How it was run: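 Whole-cell M. bovis BCG (Institut Pasteur) MABA; mutants carried IS1096::Km insertions. Growth was in Middlebrook 7H9 with 0.2% glycerol, 0.05% Tween 80 and 10% OADC. Final drug ranges: ampicillin 62.5–2,000 μg/ml, vancomycin 1.25–40 μg/ml, streptomycin 0.25–8 μg/ml, chloramphenicol 4–128 μg/ml, tetracycline 0.5–16 μg/ml. MIC was the lowest concentration cutting viability ≥90%, read by fluorescence (ex 530/em 590 nm, room temperature).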

[2] = system: Mycobacterium tuberculosis; assay: Resistance factor, ratio of MIC for Mycobacterium bovis BCG ML1034 to MIC for wild-type Mycobacterium bovis BCG; type: functional, variant bovis BCG
How it was run: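 Resistance factor is the MABA MIC for BCG mutant ML1034 divided by the MIC for wild-type BCG. Both MICs were taken as ≥90% viability reduction, read by fluorescence (ex 530/em 590 nm).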

| SMILES | MIC [1] | Ratio [2] |
| --- | --- | --- |
| CC1(C)S[C@@H]2[C@H](NC(=O)[C@H](N)c3ccccc3)C(=O)N2[C@H]1C(=O)O [AMPICILLIN] | 62.5 µg/mL (≈ 179 µM) | 32 |
| O=C(N[C@H](CO)[C@H](O)c1ccc([N+](=O)[O-])cc1)C(Cl)Cl [CHLORAMPHENICOL] | 8 µg/mL (≈ 24.8 µM) | 64 |
| CN(C)[C@@H]1C(O)=C(C(N)=O)C(=O)[C@@]2(O)C(O)=C3C(=O)c4c(O)cccc4[C@@](C)(O)[C@H]3C[C@@H]12 [TETRACYCLINE] | 2 µg/mL (≈ 4.5 µM) | >8 |
| CN[C@@H]1[C@H](O[C@H]2[C@H](O[C@H]3[C@H](O)[C@@H](O)[C@H](N=C(N)N)[C@@H](O)[C@@H]3N=C(N)N)O[C@@H](C)[C@]2(O)C=O)O[C@@H](CO)[C@H](O)[C@H]1O [STREPTOMYCIN] | 0.5 µg/mL (≈ 0.86 µM) | 32 |
| CN[C@H](CC(C)C)C(=O)N[C@H]1C(=O)N[C@@H](CC(N)=O)C(=O)N[C@H]2C(=O)N[C@H]3C(=O)N[C@H](C(=O)N[C@H](C(=O)O)c4cc(O)cc(O)c4-c4cc3ccc4O)[C@H](O)c3ccc(c(Cl)c3)Oc3cc2cc(c3O[C@@H]2O[C@H](CO)[C@@H](O)[C@H](O)[C@H]2O[C@H]2C[C@](C)(N)[C@H](O)[C@H](C)O2)Oc2ccc(cc2Cl)[C@H]1O [VANCOMYCIN] | 5 µg/mL (≈ 3.45 µM) | 4 |
